# E coli RNAP = E. coli RNAP inhibitors, biochemical | E. coli RNA polymerase, fluorescence transcription assay | DNA-directed RNA polymerase subunit beta (Escherichia coli (strain K12)), P0A8V2 | AID 559, 2006 | inhibition, %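 (tested at 10 µM)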 | hit rate 0.2% among 62,000; in the data active means inhibition above about 20%;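 further: 0% = enzyme without compound and 100% = no enzyme blank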
# CatB mixtures = cathepsin B inhibitors from pooled compounds, primary screen, biochemical, compound mixtures, AMC fluorescence. Purified cathepsin B, AMC dipeptide fluorescence. inhibition, %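 (ten-compound pools at 5 µM per compound and 50 µM total)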. hit rate 0.06% among 62,000. AID 488, 2006; in the data active means inhibition above about 22%, passing the limit was not always enough;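 further: 0% = enzyme without compound and 100% = no enzyme blank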
# CatL block = inhibitors of human cathepsin L, biochemical; Procathepsin L (Homo sapiens), P07711; purified cathepsin L, fluorogenic substrate, fluorescence; inhibition, %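 (tested at 10 µM)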; hit rate 0.17% among 58,000; in the data active means inhibition above about 45%;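 further: 0% = enzyme with no compound and 100% = no enzyme blank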
# Target sequence (P07711 114-288 limits assumed): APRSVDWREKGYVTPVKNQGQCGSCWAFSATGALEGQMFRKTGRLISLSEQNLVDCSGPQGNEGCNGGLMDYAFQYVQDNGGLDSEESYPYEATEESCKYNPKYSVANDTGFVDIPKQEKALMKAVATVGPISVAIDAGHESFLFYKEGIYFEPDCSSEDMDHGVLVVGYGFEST
# Target sequence (P07711 292-333 limits assumed): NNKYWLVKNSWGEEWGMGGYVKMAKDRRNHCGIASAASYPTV
# AP complement = alternative complement pathway inhibitors, primary screen, biochemical, ELISA, human serum, orthogonally pooled compounds. hit rate 0.08% among 62,000. inhibition, % at 5 µM. AID 1235, 2008. LPS-coated ELISA, C3 deposition; tested in compound mixtures;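 active means inhibition above 30% in each of the two pooled mixtures holding the compound, so the lower value exceeds 30%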;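 further: 0% = serum in Mg-EGTA without compound and 100% = EDTA serum blank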
#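 Assay system: Human serum alternative complement pathway, C3 deposition on LPS-coated wells | Incubation: 1 h serum-compound exposure at 37 °C | Doses: 5 µM per compound in ten-compound mixtures | Read-out: Percent inhibition | Technique: ELISA with HRP anti-human C3 antibody, TMB substrate, absorbance 450 nm | Replication: Two pool placements per compound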
# CatS inh = inhibitors of human cathepsin S, biochemical, compound mixtures | recombinant cathepsin S, AMC dipeptide fluorescence, pooled mixtures | inhibition, %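 (tested at 5 µM per compound within 10-compound mixtures)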 | hit rate 0.06% among 62,000 | AID 501, 2006; in the data active means inhibition above about 32%, passing the limit was not always enough;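 further: 0% = enzyme without compound and 100% = blank without enzyme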
# Target sequence (P25774 115-331 limits assumed): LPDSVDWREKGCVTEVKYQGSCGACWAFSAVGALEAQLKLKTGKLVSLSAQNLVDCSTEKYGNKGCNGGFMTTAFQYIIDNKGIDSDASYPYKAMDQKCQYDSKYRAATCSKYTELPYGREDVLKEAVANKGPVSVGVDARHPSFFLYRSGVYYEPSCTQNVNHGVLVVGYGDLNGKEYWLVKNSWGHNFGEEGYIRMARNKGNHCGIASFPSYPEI
# CatB block = human cathepsin B inhibitors, primary screen, biochemical, fluorogenic substrate. P07858. purified cathepsin B, fluorescence. inhibition, %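 (tested at 10 µM)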. hit rate 0.1% among 63,000. AID 453, 2006; in the data active means inhibition above about 21%;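 further: 0% = enzyme with no compound and 100% = no enzyme blank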
# Starred values were filed as active, the others as inactive; ? = inconclusive; nt = no result given. Shown are actives, neighbours in structure and some others; about 0.51% of the full set was active somewhere.
SMILES,E coli RNAP,CatB mixtures,CatL block,AP complement,CatS inh,CatB block
CC(C(=O)N(C)C)N(C#N)c1nc(N(C)C)nc(N(C)C)n1 (stereo not given),nt,nt,7,nt,nt,-2
C=CCSC1=C(C#N)C(c2ccc(OCC)cc2)CC(=O)N1 (stereo not given),11,-4,102*,9,?,2
Cc1ccc(CN(C(=O)Cn2nnc3ccccc32)C(C(=O)NCc2ccco2)c2cccs2)cc1 (stereo not given),-4,23*,6,-15,12,4
CC(C)c1ccc(O)c(N)c1,6,5,-1,24,-1,-2
CN1CCN(C(=O)CSc2nc(-c3cccs3)cc(-c3cccs3)c2C#N)CC1,2,7,-30,28,8,-8
CC1(C)CC(=O)C2=C(C1)Nc1[nH]c(=S)[nH]c(=O)c1C2c1ccccc1 (stereo not given),2,-1,nt,-1,-1,-1
Cc1ccc(S(=O)(=O)NCCC(=O)NCCN2CCCCCC2)cc1,3,5,64*,0,23,-3
O=C(Nc1nnc(CCN2CCOCC2)s1)C1CCCCC1,5,-6,-2,2,-11,0
COc1ccc(Cc2c(O)nc(SC)n(C(C)=O)c2=O)cc1,25*,-3,22,16,10,-1
CCCCOC(=O)c1ccc(NC(=O)C(CCS(C)(=O)=O)NC(C)=O)cc1 (stereo not given),9,3,5,5,-2,4
CCN(C(=O)COc1cc(=O)n(C)c2ccccc12)c1cccc(Cl)c1,4,0,-1,23,1,57*
CSc1nc(C2CC2)cc(-c2cccs2)c1C#N,8,3,2,14,2,48*
CCOC(=O)c1cc(-c2ccc(F)cc2)n(CC(=O)Nc2nccs2)c1C,10,-1,27,11,-7,2
Cc1ccc(N(CC(=O)NC2CCC(C)CC2)S(=O)(=O)c2cccnc2)cc1 (stereo not given),5,34,72*,5,4,7
COc1ccc(CC(=O)Nc2oc(-c3ccccc3)c(-c3ccccc3)c2C#N)cc1OC,2,5,-4,9,4,0
CCOC(=O)C(C(=O)OCC)N(C#N)c1nc(SC)nc(N(C)C)n1,nt,nt,78*,nt,nt,27*
COc1ccc(N2CCC(CNC(=O)Nc3ccc(OC)cc3OC)C2)cc1 (stereo not given),3,5,-3,18,-4,1
CCCN(CCC)CCNC(=O)C(NS(=O)(=O)c1ccc2c(c1)CCC(=O)N2)c1ccccc1 (stereo not given),11,7,25,0,82*,1
CCOC(=O)C1CCCN(c2nc3ccccc3nc2C(C#N)C(=O)OC(C)COC)C1 (stereo not given),21*,5,-5,18,0,-1
O=C(CCS(=O)(=O)c1ccccc1)Nc1nc2c(s1)COc1ccccc1-2,-2,-6,nt,24,18,-2
O=C(NCCCN1CCN(Cc2ccccc2)CC1)C1CCN(c2nnc(-n3cccc3)s2)CC1,-4,1,64*,-8,9,3
O=C(NCCCN1CCCCCC1)c1ccc(CS(=O)(=O)Cc2ccccc2F)o1,7,6,60*,1,2,6
N#Cc1nc(N2CCCC2)nc(N2CCCC2)n1,2,6,15,22,20,1
COc1ccc(-n2c(COc3cccc(C)c3)nnc2SCC(=O)NCc2ccco2)cc1,22*,-8,10,1,-3,5
CCOC(=O)Cc1csc(NS(=O)(=O)c2ccc3c4c(cccc24)C(=O)N3CC)n1,1,-1,2,11,55*,5
SMILES,E coli RNAP,CatB mixtures,CatL block,AP complement,CatS inh,CatB block
N#Cc1nc(N2CCCCC2)nc(N2CCOCC2)n1,8,7,58*,-6,58*,13
O=C(CCCc1cccs1)Nc1nc2c(s1)CCCC2,9,7,48*,10,7,-2
COc1ccc(S(=O)(=O)n2nc(OC(=O)c3ccc(C)cc3)cc2N)cc1,4,32*,-3,15,-5,49*
CN(CCNC(=O)c1cc2c(=O)n(C)c3ccccc3c2n1C)Cc1ccccc1,12,1,nt,13,72*,4
C=CCN=C(NC#N)SCC(=O)c1cccc(OC)c1,5,-2,-1,0,6,4
CC1(C)O[C@@H]2C[C@H]3[C@@H]4CCC5=CC(=O)C=C[C@]5(C)[C@@]4(F)[C@@H](O)C[C@]3(C)[C@]2(C(=O)CO)O1,11,2,14,-8,-5,4
COc1ccc(C2(O)CCN(CC(=O)Nc3nccs3)CC2)c(OC)c1,5,5,11,14,0,3
OCC#CCSc1nnc(-c2ccc(Br)cc2)o1,40*,2,-12,8,-6,0
Cc1ccc(-n2c(N)c(C(N)=O)sc2=S)c(C)c1,14,-1,14,-4,9,1
O=C(NCCCN1CCc2ccccc2C1)C1CCN(c2nnc(-n3cccc3)s2)CC1,0,-10,78*,-1,2,-4
CN(C1CCCCC1)S(=O)(=O)c1ccc(C(=O)O)cc1,5,-5,1,-2,5,13
CC(=O)c1cccc(NC(=O)NCCS(C)=O)c1 (stereo not given),6,-1,1,-4,6,-2
O=S(=O)(c1ccccc1)N1CCN(S(=O)(=O)c2ccccc2)C1,13,3,7,-1,-4,4
CC(=O)NC12CC3CC(C)(C1)CC(NC(C)=O)(C3)C2,-2,-3,7,6,-5,0
CCC(=O)Nc1ccc(C(=O)n2nc(C)cc2C)cc1,5,1,-4,6,1,6
N#Cc1ccsc1NC(=O)c1cnccn1,3,1,24,8,4,66*
O=C(Nc1ccc(S(=O)(=O)Nc2nccs2)cc1)C1CCCCC1,-11,-2,-15,-18,-11,4
O=C(Nc1ccncc1)C1(c2ccccc2)CCCC1,10,2,7,39*,5,3
Cc1cc(-n2c(C)cc(C(=O)CSc3ccc4c(c3)OCCO4)c2C)no1,5,5,3,13,4,2
Cc1nnc(SCC(=O)N2CCCCC2)s1,11,-6,-3,12,3,4
CN(C)/C=N/c1nc2ccc3c(c2s1)CCCC3,-1,-3,4,-1,-2,3
CCOc1c(Br)cc(C2NS(=O)(=O)N=C3CCCCCN32)cc1OC (stereo not given),6,-1,14,13,-4,2
